# ChEMBL document CHEMBL1800063, “Isolation and structural elucidation of proline-containing cyclopentapeptides from an endolichenic Xylaria sp” (2011)
# Active and inactive are the calls of the source. The calls are words filed in the database; no cut-off is given here.
# Key:
# Candida albicans [1] = experiment: Antifungal activity against Candida albicans SC5314 at 100 ug/mL after 16 hrs by CLSI M-27A broth microdilution method in presence of 0.004 ug/mL ketoconazole relative to compound alone; assay type: functional, organism-based
# Candida albicans [2] = experiment: Antifungal activity against Candida albicans SC5314 at 100 ug/mL after 16 hrs by broth microdilution method; assay type: functional, organism-based
# Summary of the method: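 Candida albicans SC5314 broth microdilution adapted from CLSI M-27A. Overnight culture suspended in RPMI 1640 at 1 × 10^4 cfu/mL. 2 μL of sample plus 80 μL of suspension per well, incubated at 35 °C for 16 h. Ketoconazole was the positive control. Growth was read as optical density against blank-control wells to give the MIC.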
# Candida albicans [3] = experiment: Antifungal activity against Candida albicans SC5314 at 6.25 ug/mL after 16 hrs by broth microdilution method in presence of 0.004 ug/mL ketoconazole relative to compound alone; assay type: functional
# Candida albicans [4] = experiment: Antifungal activity against Candida albicans SC5314 at 1 ug/mL after 16 hrs by broth microdilution method in presence of 0.004 ug/mL ketoconazole relative to compound alone; assay type: functional
Structure (SMILES),Activity (Candida albicans [1]),Activity (Candida albicans [2]),fractional inhibitory concentration index (FICI) (Candida albicans [3]),fractional inhibitory concentration index (FICI) (Candida albicans [4])
CO[C@@H]1C=C2C3CC[C@H](C(C)/C=C/C(C)C(C)C)[C@@]3(C)CC[C@@H]2[C@@]2(C)CC[C@H](O)C[C@]12O (some centres not stated),inactive,inactive,–,–
CC(C)[C@@H](C)/C=C/[C@@H](C)[C@H]1CC[C@H]2C3=C[C@@H](O)[C@@]4(O)C[C@@H](O)CC[C@]4(C)[C@H]3CC[C@]12C,inactive,inactive,–,–
C[C@]1(CCO)CC[C@H]2C(=CC[C@@H]3[C@]2(C)CCC[C@@]3(C)C(=O)O)C1,inactive,inactive,–,–
CC(C)C(C)/C=C/[C@@H](C)[C@H]1CCC2=C3C=CC4=CC(=O)CC[C@]4(C)[C@H]3CC[C@@]21C (some centres not stated),inactive,inactive,–,–
CC[C@@H](C)[C@H]1NC(=O)[C@H](C(C)C)NC(=O)[C@H](Cc2ccccc2)N(C)C(=O)[C@@H]2CCCN2C(=O)[C@H](CC(C)C)NC1=O,–,inactive,<0.3125,–
CC(C)[C@@H](C)/C=C/[C@@H](C)[C@H]1CC[C@H]2C3=CC=C4C[C@@H](O)CC[C@]4(C)[C@H]3CC[C@]12C,inactive,inactive,–,–
CC(C)[C@@H](C)/C=C/[C@@H](C)[C@H]1CC[C@H]2C3=CC(=O)C4=CC(=O)CC[C@]4(C)[C@H]3CC[C@]12C,inactive,inactive,–,–
CC(C)[C@@H](C)/C=C/[C@@H](C)[C@H]1CC[C@@H]2[C@]1(C)CCC1[C@]23C=CC2(CC(O)CC[C@]12C)OO3 (some centres not stated),inactive,inactive,–,–
CC(C)[C@@H]1OC(=O)[C@@H](Cc2ccccc2)N(C)C(=O)[C@H](C(C)C)OC(=O)[C@@H](Cc2ccccc2)N(C)C(=O)[C@H](C(C)C)OC(=O)[C@@H](Cc2ccccc2)N(C)C1=O [BEAUVERICIN],–,–,–,<0.375
